Ecoli tolC: blocks growth of E. coli BW25113 tolC mutant; AID 573; OD615; growth inhibition, % at 10 µM (by protocol); actives 2.2% (n = 65,000);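 active means growth inhibition at or above a cutoff equal to the mean over every tested compound plus 3 SD, cut at about 60% in these data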;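 further: growth measured after 20 h incubation at 37 °C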
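Test system – E. coli BW25113 ΔtolC::kan, tolC deletion mutant strain · Detection – OD at 615 nm · Buffer or medium – LB with kanamycin 50 µg/mL · Times – 20 h compound exposure of bacteria at 37 °C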
AP complement: alternative pathway complement inhibition, orthogonal assay. inhibition, % at 5 µM. actives 0.08% (n = 62,000). Human serum alternative complement pathway, LPS-coated ELISA, C3 deposition; tested in compound mixtures;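 active means inhibition above 30% in each of the two pooled mixtures holding the compound, so the lower value exceeds 30%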;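 further: 0% = serum in Mg-EGTA without compound and 100% = EDTA serum blank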
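Test system: human serum alternative complement pathway, C3 deposition on LPS-coated wells; also added: Plate-bound LPS; doses: 5 µM per compound in ten-compound mixtures; schedule: 1 h at 37 °C; detection: Anti-C3 ELISA, OD 450 nm; evaluation: percent inhibition of C3 deposition onto LPS; repeats: two pool placements per compound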
WNV protease inh: inhibitors of West Nile virus NS2B-NS3 protease; WNV NS2B-NS3 protease, fluorogenic substrate Ex360/Em465; hits give low values; actives 0.18% (n = 65,000); P06935; AID 577; z-score (no concentration beside the values); in the data active means z-score below about -3
M1 antag: M1 muscarinic receptor (rat) antagonism. CHO-M1 cells, Fluo-4 calcium, ACh EC80 antagonist mode; hits give low values. B-score at 10 µM. actives 3.4% (n = 64,000). AID 628;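 active means calcium fluorescence response, raw or row-and-column corrected B-score, differing from the plate sample mean either way at a set confidence level, mostly lower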
Ecoli WT expand: growth inhibitors of E. coli BW25113 wild type; OD600 absorbance; growth inhibition, % at 100 µM; actives 0.15% (n = 98,000);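 active means growth inhibition above about 50% at one test dose, limit read from the data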;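 further: growth measured after 20 h incubation at 37 °C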
M1 agonist: M1 muscarinic receptor agonism | CHO-M1 cells, Fluo-4 calcium fluorescence, agonist mode; hits give high values | B-score at 10 µM | actives 3% (n = 64,000) | AID 626;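 active means fluorescence rise, raw or as B-score row- and column-corrected plate score, outside the 99.7% band of its plate's samples, either direction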
M1 ag confirm: rat M1 muscarinic agonism, confirmation; AID 1488; CHO-M1 cells, Fluo-4 calcium fluorescence, agonist mode; actives lie on both sides; fluorescence change (max-min) at 10 µM; actives 19% (n = 1,700); shares compounds with M1 agonist;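 active means fluorescence change differs from the solvent-only DMSO control mean at a set confidence level in both duplicate runs; inconclusive means differs from solvent-only control mean in just one of two runs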;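 further: an EC20 dose of acetylcholine follows compound addition during the same imaging run; raw fluorescence intensity difference in instrument units with no normalization to controls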
M4 ag counter: counter-screen for M1 agonists: activity at rat M4 receptor; shares compounds with M1 agonist; CHO M4/Gqi5 cells, Fluo-4 calcium fluorescence, agonist mode; actives lie on both sides; fluorescence change (max-min) at 10 µM; actives 9% (n = 1,700); AID 1741;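 active means fluorescence change differing from the plate's solvent-only control wells at 99.7% confidence in both duplicates, whether higher or lower; inconclusive means differs from solvent controls in only one of two duplicates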
Target sequence (P08485 whole entry, looked up): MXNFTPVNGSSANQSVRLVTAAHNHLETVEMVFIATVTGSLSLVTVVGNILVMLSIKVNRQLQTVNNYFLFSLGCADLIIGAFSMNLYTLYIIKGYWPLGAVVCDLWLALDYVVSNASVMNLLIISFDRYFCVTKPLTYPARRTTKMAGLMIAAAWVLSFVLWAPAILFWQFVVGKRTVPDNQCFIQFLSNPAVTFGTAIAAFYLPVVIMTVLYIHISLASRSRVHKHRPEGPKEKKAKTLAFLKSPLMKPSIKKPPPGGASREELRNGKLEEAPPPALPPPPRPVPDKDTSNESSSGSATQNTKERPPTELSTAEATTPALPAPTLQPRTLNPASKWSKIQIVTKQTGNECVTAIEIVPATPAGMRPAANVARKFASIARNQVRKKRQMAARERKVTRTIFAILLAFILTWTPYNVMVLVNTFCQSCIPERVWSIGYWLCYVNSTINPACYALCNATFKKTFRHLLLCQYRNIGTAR
* = called active by the depositor; ? = inconclusive; / = no result shown. Sampled rows, rich in hits. Any-hit rate of the full collection: about 5.2%.

SMILES | Ecoli tolC | AP complement | WNV protease inh | M1 antag | Ecoli WT expand | M1 agonist | M1 ag confirm | M4 ag counter
COc1ccc(-c2ccc(-c3noc(-c4ccccc4)n3)c(OC)n2)cc1 | -10.2 | 2.8 | 0.22 | -0.0199 | -15.0 | -2.85* | 8.52 | -5.59
Cc1ccc(CCNC(=O)C2CCCN(c3nc4ccccc4o3)C2)cc1 (stereo not given) | 21.9 | -6.1 | 0.79 | -0.988 | 3.0 | 7.46* | -10.4 | -26.9
CCN(CC)CCOC(=O)C1(c2ccccc2)CCCC1 | / | / | / | / | 4.0 | / | / | /
c1csc(Cn2c(-c3cccs3)nc3ccccc32)c1 | 7.2 | 2.5 | 0.23 | 0.0983 | -10.0 | 0.0125 | / | /
O=C(C1CC1(c1ccccc1)c1ccccc1)N1CCOCC1 (stereo not given) | 2.1 | -9.0 | -0.14 | -0.0299 | 8.0 | -2.75* | -16.3 | -43.8
O=S(=O)(Nc1ccc2nc(C(F)(F)F)[nH]c2c1)c1ccccc1 | 33.8 | 13.9 | -0.96 | -0.224 | 32.0 | 2.43* | -19.9 | -31.8
CC(C)COc1ccc(CSCCNC(=S)Nc2ccccc2)cc1 | / | / | / | / | -14.0 | / | / | /
Cc1nc2ccccc2c(=O)n1/N=C/c1cn(-c2ccccc2)nc1-c1cccs1 | -5.6 | 4.9 | -0.81 | -0.318 | -13.0 | 3.52* | ? | -54.6
COc1ccccc1N1CCN(C(=O)CCNS(=O)(=O)c2ccc(Br)s2)CC1 | 33.2 | 6.4 | 0.7 | 0.661 | -6.0 | 2.56* | ? | -76.7
C=CCn1c(N)c(C(=O)Nc2ccc(C)c(C)c2)c2nc3ccccc3nc21 | / | / | / | / | -15.0 | / | / | /
Cc1cccc(N2CCN(C(=O)CS(=O)(=O)Cc3nc(-c4ccccc4F)oc3C)CC2C)c1 (stereo not given) | 24.5 | 5.1 | -1.75 | -0.964 | -3.0 | 2.25 | / | /
C=C1Cn2c(nnc2-c2ccc(Cl)cc2)S1 | -1.5 | 23.1 | 0.3 | 0.485 | 5.0 | 0.194 | / | /
COc1ccc(CNC(=O)C(C#N)c2nc3ccccc3nc2N2CCCC2)cc1 (stereo not given) | -8.0 | 16.6 | 0.84 | -6.88* | -11.0 | 165* | 373* | 562*
CN1C=CC2=C(C#N)C(N)C(C#N)(C#N)C(c3ccccc3)C2C1 (stereo not given) | -4.2 | 7.8 | 0.23 | -0.336 | 6.0 | 34.3* | 187* | 179*
CCCCCC(=O)Nc1cccc(-c2nc3ncccc3o2)c1 | 8.1 | 9.7 | 0.15 | -1.21 | 13.0 | 3.98* | -2.99 | -8.69
Cn1c(=O)c(NCCO)c2c3c(cccc31)C(=O)c1ccccc1-2 | 25.2 | 5.6 | -1.19 | -13.2* | -5.0 | 388* | 3131* | 2588*
C=CCOC(=O)c1[nH]c2c(c1C)C(=O)CC(c1cc(OC)c(OC)c(OC)c1)C2 (stereo not given) | 4.5 | 19.2 | -0.91 | 0.159 | -7.0 | 3.3* | -11.6 | -33.2
Cc1ccc(-c2noc(CCC(=O)NCCc3ccccc3Cl)n2)cc1 | 8.9 | 2.4 | 0.06 | 0.884 | -1.0 | -0.229 | / | /
Cc1sc2ncnc(SCC(=O)NC(=O)NCc3ccco3)c2c1C | 2.2 | 13.3 | -0.45 | 0.416 | / | 1.99e-05 | / | /
CC(C)c1ccc(O)c(NC(=O)c2cncc(Br)c2)c1 | 0.6 | 4.0 | -0.16 | -0.995 | -5.0 | -0.502 | / | /
COC(=O)c1c(NC(=O)c2ccoc2C)sc2c1CCC2 | -0.5 | -8.0 | 0.64 | 0.233 | -12.0 | 2.24* | 0.418 | -44.4
CCCCC(CCC(=O)Nc1nccs1)C(=O)O (stereo not given) | / | / | / | / | 7.0 | / | / | /
CCOC(=O)c1oc2cccc(O)c2c1CN(Cc1ccccc1)C(C)=O | 21.4 | 3.6 | -0.91 | 0.73 | -8.0 | 2.61* | ? | -43.9
CCOC(=O)C1=C(C)NC(=O)NC1c1ccc(N(C)C)cc1 (stereo not given) | -9.3 | 5.0 | -0.2 | -0.271 | 8.0 | 0.52 | / | /
O=S(=O)(c1ccccc1)c1ccc(NCc2ccco2)cc1 | 22.9 | 8.3 | -1.15 | -0.317 | 1.0 | -1.6 | / | /
SMILES | Ecoli tolC | AP complement | WNV protease inh | M1 antag | Ecoli WT expand | M1 agonist | M1 ag confirm | M4 ag counter
O=C(CSc1nnnn1C1CC2CCC1C2)Nc1ccnc2ccccc12 (stereo not given) | 49.9 | 11.5 | -0.74 | -2.07* | 3.0 | 18.7* | 12.1 | -1.3
Cn1nc(CC(=O)Nc2ccc3c(c2)CCC3)c2ccccc2c1=O | -0.3 | 8.6 | -0.73 | -1.99 | 3.0 | 11.1* | 32.6 | 19.5
CCC(NC(=O)Nc1nccs1)(C(F)(F)F)C(F)(F)F | 2.9 | / | 2.57 | 0.0182 | 14.0 | -1.46 | / | /
O=C(CN1CCOCC1)Nc1nc(-c2ccc3c(c2)CCN3S(=O)(=O)c2ccccc2)cs1 | 8.2 | 4.3 | 0.82 | 0.0906 | -10.0 | -0.911 | / | /
Cc1cccc(N2CCN(C(=O)c3ccc(CS(=O)(=O)c4ccccc4C)o3)CC2C)c1 (stereo not given) | 17.8 | -4.1 | -0.06 | -2.16* | -11.0 | 9.2* | ? | -29.7
COc1ccc(C)cc1NC(=O)CSc1nnc(-c2ccc(C)cc2)o1 | 6.4 | 8.9 | -1.17 | 0.747 | -2.0 | 0.254 | / | /
COc1cccc(C2=CC(c3ccccc3)n3ncnc3N2)c1 (stereo not given) | 9.3 | / | -0.65 | -0.298 | 4.0 | 32.9* | 159* | 148*
CCCN(CCC)S(=O)(=O)c1ccc(C(=O)N2CCC(=O)c3ccccc32)cc1 | 24.5 | 7.6 | 0.01 | -2.76* | -7.0 | 3.26* | -18.4 | -64.5
CCn1c(SCC(=O)Nc2nc(-c3ccc(C)cc3)cs2)nnc1-c1ccccc1 | / | / | / | / | 4.0 | / | / | /
CC(C)(C)NC(=O)COC(=O)c1snc(C(=O)NC2CCCCC2)c1N | 21.2 | 17.4 | 0.27 | -0.961* | 3.0 | 4.94* | -19.6 | ?
Cc1cccc(N2CCN(C(=O)C3CCN(S(=O)(=O)c4cccc5nsnc45)CC3)CC2C)c1 (stereo not given) | 16.1 | 9.9 | -0.85 | -2.04 | -4.0 | 16.1* | -32.8* | -87.7
COc1cc(NC(=O)c2ccccc2Cl)c(OC)cc1NC(=O)CN1CCOCC1 | -15.0 | -1.4 | -0.53 | -0.424 | 1.0 | 0.363 | / | /
CNC(=O)c1ccc(-c2sc3nc(N4CCOCC4)c4c(c3c2N)CCCC4)o1 | 29.0 | 2.6 | 0.38 | -1.12 | -9.0 | 5.83* | -3.73 | -68.9*
CCCCCc1c(C)c(C#N)c2nc3ccccc3n2c1-n1ccnc1C | / | / | / | / | -9.0 | / | / | /
CCc1nc2ccccc2n1CC(=O)N1CCN(S(=O)(=O)c2cccc(C(F)(F)F)c2)CC1 | 20.4 | -0.9 | 1.43 | 0.438 | 1.0 | 4.63* | -2.88 | -7.96
O=C(CS(=O)(=O)c1c[nH]c2ccccc12)Nc1ccc2c(c1)OCCO2 | 4.9 | 4.3 | / | 0.052 | 2.0 | 3.24* | -10.7 | -40.6
CCN(CC)S(=O)(=O)c1ccc(/C(O)=C2/C(=O)C(=O)N(CCOC)C2c2ccccc2)cc1 (stereo not given) | -10.7 | 4.1 | 0.36 | -0.919 | 3.0 | 32.9* | -21.2 | -27.1
CCCCCCOC(=O)C(C#N)c1nc2ccccc2nc1N1CCCCC1 (stereo not given) | 1.0 | 12.5 | 0.09 | -2.17 | -29.0 | 9.88* | ? | 77.3
